The subject of assay [1] is Canis familiaris. Nature of the assay: (§1) Reduction in gastric acid secretion under histamine[160 ug/(kg h)] stimulation in anesthetized dogs after intravenous administration. Format: functional. Conditions: Canis lupus familiaris, Stomach. The method, boiled down:
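Fasted (24 h) mongrel dogs, 8-10 kg, anesthetized with iv pentobarbital (30 mg/kg). Gastric juice acidity titrated with 0.05 N NaOH. Percent inhibition per dose taken from predrug acid output versus minimum output, usually reached within 45 min of dosing. ED50 read from semilog plot of inhibition against dose; two to four dogs per compound.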

Assay [2] addresses Histamine H2 receptor (Cavia porcellus) (UniProt P47747). The experiment in a line: Histamine H2 receptor antagonist activity (chronotropic response to histamine) in guinea pig right atrium. It is filed as functional, tissue-based. Conditions: Cardiac atrium. In a few lines: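 Spontaneously beating atrium; rate recorded via force-displacement transducer. Test compound added 10 min before histamine (5 × 10⁻⁶ M), three to four concentrations per compound. Percent inhibition of the histamine-induced rate increase plotted against log concentration; 50% inhibitory dose read from the dose-response curve (means ± SE).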

The test system of assay [3] is Canis familiaris. Described as §1. Conditions: Canis lupus familiaris, Stomach.

Sequence of Histamine H2 receptor (Cavia porcellus) (P47747 whole entry): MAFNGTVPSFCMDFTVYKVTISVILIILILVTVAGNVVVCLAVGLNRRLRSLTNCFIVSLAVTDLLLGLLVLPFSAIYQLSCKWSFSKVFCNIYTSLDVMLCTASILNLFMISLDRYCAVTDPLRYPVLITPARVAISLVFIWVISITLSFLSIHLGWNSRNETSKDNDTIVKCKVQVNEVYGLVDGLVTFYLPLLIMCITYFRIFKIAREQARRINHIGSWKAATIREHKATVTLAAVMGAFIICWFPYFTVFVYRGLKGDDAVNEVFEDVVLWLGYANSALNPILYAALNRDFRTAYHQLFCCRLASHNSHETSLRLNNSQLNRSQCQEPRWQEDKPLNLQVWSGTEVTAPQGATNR

As to `N=C(N)Nc1nc(CCCCC(=N)NS(N)(=O)=O)cs1`, the ED50 worked out at 0.0089 mg/kg in assay [1] and 230 nM in assay [2]. Take `N=C(N)Nc1nc(CSCCC(=N)NS(N)(=O)=O)no1`: the ED50 in assay [2] is more than 100000 nM. Consider `CCCNS(=O)(=O)NC(=N)CCCCc1csc(N=C(N)N)n1`, for which the ED50 turned out to be 0.0266 mg/kg in assay [1] and 560 nM in assay [2].

In turn, `CS(=O)(=O)NC(=N)CCSCc1csc(N=C(N)N)n1` displayed an ED50 in assay [2] of 510 nM. On to `N=C(N)Nc1nc(CCCCC(=N)NS(=O)(=O)c2ccccc2)cs1`, for which the ED50 in assay [1] amounted to 0.0194 mg/kg; in assay [2] it was 580 nM. In assay [2], `N=C(N)Nc1nc(CSCCC(=N)NNS(=O)(=O)c2ccccc2)cs1` had an ED50 of 8300 nM. With `N=C(N)Nc1nc(CSCCC(=N)NS(=O)(=O)c2ccc(N)cc2)cs1`, the values for the ED50 in assay [1] and in assay [2] were 0.03 mg/kg and 450 nM, respectively. `Cc1[nH]cnc1CSCCC(=N)NS(N)(=O)=O` registered an ED50 in assay [2] of more than 100000 nM. For `CNS(=O)(=O)NC(=N)CCSCc1csc(N=C(N)N)n1`, the ED50 worked out at 0.0366 mg/kg in assay [1] and 860 nM in assay [2]. As to `N=C(N)Nc1nc(C[S+]([O-])CCC(=N)NS(N)(=O)=O)cs1` (configuration not stated), in assay [2], the ED50 was 73000 nM.

`CN(C)Cc1ccc(CSCCC(=N)NS(N)(=O)=O)o1` came in with an ED50 in assay [2] of 17000 nM. The same measure, in the same setting: the result for `N=C(CCCOc1cccc(CN2CCCCC2)c1)NS(N)(=O)=O` reads 1400 nM.

Turning to `CN/C(=N\CCSCc1nc[nH]c1C)NC#N` [CIMETIDINE], the ED50 in assay [3] worked out at 0.33 mg/kg; in assay [2] it was 2700 nM. With `CN(C)S(=O)(=O)NC(=N)CCSCc1csc(N=C(N)N)n1.O=C(O)/C=C\C(=O)O`, the figures for the ED50 in assay [1] and in assay [2] were 0.277 mg/kg and 1400 nM, respectively. Taken in the same sequence, the figures for `CCS(=O)(=O)NC(=N)CCCCc1csc(N=C(N)N)n1` were 0.0244 mg/kg and 600 nM. For the compound `N=C(CCSCc1ccccn1)NS(N)(=O)=O`, the ED50 in assay [2] is more than 100000 nM. Same read-out and setting: the result for `N=C(N)Nc1nc(CCCCC(=N)NS(=O)(=O)NC2CCCCC2)cs1` reads 1300 nM. The same measure, in the same setting: the result for `N=C(N)Nc1nc(CCCCC(=N)NNS(=O)(=O)c2ccccc2)cs1` reads 23000 nM.

Regarding `N=C(N)Nc1nc(CSCCC(=N)NS(=O)(=O)c2ccccc2)cs1`, the ED50 amounted to 0.0568 mg/kg in assay [1] and 700 nM in assay [2]. On to `CN(C)Nc1nc(CSCCC(=N)NS(N)(=O)=O)cs1`, for which, in assay [2], the ED50 is more than 100000 nM. Turning to `C/N=C(\N)Nc1nc(CSCCC(=N)NS(N)(=O)=O)cs1`, the ED50 is 0.0518 mg/kg in assay [1] and 480 nM in assay [2].

In the case of `N=C(N)Nc1nc(CSCCC(=N)NS(=O)(=O)NCc2ccccc2)cs1`, the ED50 is 0.0396 mg/kg in assay [1] and 1100 nM in assay [2]. In the same order, the values of `NC(N)=Nc1nc(CSCC/C(N)=N/S(N)(=O)=O)cs1` [FAMOTIDINE] are 0.0087 mg/kg and 270 nM. In the same order, the values of `N=C(N)Nc1nc(CCCCC(=N)NS(=O)(=O)c2ccc(N)cc2)cs1` are 0.0101 mg/kg and 350 nM.
